We go through 23 molecules from ChEMBL document CHEMBL1156753, “Structural studies of pterin-based inhibitors of dihydropteroate synthase” (J Med Chem, 2010).

Test [1] addresses T1, Dihydropteroate synthase (Bacillus anthracis) (UniProt Q81VW8).
T1 sequence (whole entry): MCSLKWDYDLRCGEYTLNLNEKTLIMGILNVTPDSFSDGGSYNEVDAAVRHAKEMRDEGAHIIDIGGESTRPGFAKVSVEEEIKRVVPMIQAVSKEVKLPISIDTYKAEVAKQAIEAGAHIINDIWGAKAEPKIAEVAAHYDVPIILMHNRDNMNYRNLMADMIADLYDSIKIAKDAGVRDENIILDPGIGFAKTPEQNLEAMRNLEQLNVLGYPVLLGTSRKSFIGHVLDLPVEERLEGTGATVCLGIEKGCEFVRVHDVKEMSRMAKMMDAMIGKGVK
Kind of test: Inhibition of Bacillus anthracis DHPS expressed in Escherichia coli BL21 (DE3) at 500 uM after 30 mins. The method, boiled down:
(§1)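 Reaction held 5 μM 14C pABA, 10 μM enzymatically prepared dihydropterin diphosphate, 10 mM MgCl2, 2% DMSO, 50 mM HEPES pH 7.6, 10 ng DHPS. Product was separated by PEI-cellulose TLC and quantified by phosphorimaging as percent inhibition.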

For test [2], the target named is T2, Dihydropteroate synthase (Bacillus anthracis, UniProt Q81VW8).
T2 sequence (Q81VW8 whole entry): T1 sequence (whole entry)
Kind of test: Inhibition of Bacillus anthracis DHPS expressed in Escherichia coli BL21 (DE3) after 30 mins. An outline of the steps: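 Radiometric assay at 37 °C for 30 min: 5 μM 14C pABA, 10 μM enzymatically prepared dihydropterin diphosphate, 10 mM MgCl2, 2% DMSO, 50 mM HEPES pH 7.6, 5 ng DHPS, over a range of inhibitor concentrations. The reaction was stopped with acetic acid on ice. 14C dihydropteroate was separated from pABA by PEI-cellulose TLC and quantified by phosphorimaging. IC50 was obtained by curve fitting.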

The target in test [3] is T2, Dihydropteroate synthase. As to the kind of experiment: Binding affinity to Bacillus anthracis DHPS expressed in Escherichia coli BL21 (DE3) after 30 mins by isothermal titration calorimetry. The method, boiled down: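 ITC at 25 °C in 40 mM HEPES, 4 mM MgCl2, pH 7.6; 5% DMSO added to the buffer for the inhibitor titration. Protein was dialyzed against 50 mM HEPES, 5 mM MgCl2, pH 7.6. Nineteen injections of 500 μM ligand went into 20 μM DHPS. Kd was fitted to a one-site binding model.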
On the technique in general: Isothermal titration calorimetry measures the heat released or taken up as one component is titrated into another.

The target in test [4] is T1, Dihydropteroate synthase (Bacillus anthracis). Kind of test: Inhibition of Bacillus anthracis DHPS expressed in Escherichia coli BL21 (DE3) at 250 uM after 30 mins. The method, boiled down: as §1

What is called inhibition is how much of the control response was suppressed. Low values mean a response near the control, high ones a response far below the control. The molecule `CC1CNc2nc(N)[nH]c(=O)c2N1` (centres undefined) came in with an inhibition in test [1] of 67%.
Usually IC50 stands for the concentration that inhibits the measured activity by half. Higher therefore signals weaker potency in that assay. As to `Nc1nc2ncc(CCNc3ccc(C(=O)O)cc3)nc2c(=O)[nH]1`, the inhibition in test [1] was 76%. Further, on Dihydropteroate synthase [2], half-maximal inhibition (IC50) was put at 87.1 µM.
In turn, `NC(=O)c1nc[nH]c1C(N)=O` showed an inhibition in test [1] of 32%.
Same read-out and setting: in the case of `Cc1cc(/C=C2/C(=O)N=C(O)N=C2O)c(C)n1C` it was 35%.
Regarding `Nc1nnc(N)c2[nH]cnc12`, the inhibition in test [1] turned out to be 32%. At Dihydropteroate synthase [2], this molecule yielded a half-inhibitory concentration (IC50) of over 500 µM.
Molecule `Nc1nc2nc3c(nc2c(=O)[nH]1)CCCC3` came in with an inhibition in test [1] of 31%.
Molecule `Cn1c(=O)c2nc(C=O)c(=O)[nH]c2n(C)c1=O` gave an inhibition in test [1] of 44%.
Broadly, the Kd is the constant that tells how readily two partners part at equilibrium. A higher Kd goes with a looser complex. `CN1CC(C(=O)O)=Nc2c1nc(N)[nH]c2=O` showed a Kd at Dihydropteroate synthase [3] of 5.26 µM. The molecule also yielded an inhibition in test [4] of 93%. For the same molecule, inhibition against Dihydropteroate synthase [2] was half-maximal at 32.4 µM (IC50).
Take `CN1CC(CC(C)(C)O)=Nc2c1nc(N)[nH]c2=O`: in test [1], the inhibition was 54%. The molecule further yielded an IC50 against Dihydropteroate synthase [2] of 215 µM.
The matching figures for `Nc1nc2[nH]c(=O)c(C(=O)O)nc2c(=O)[nH]1`: 70% and 269 µM.
The matching figures for `CC(C(=O)O)c1nn(C)c2nc(N)[nH]c(=O)c2c1=O` (centres undefined): 97% and 19.8 µM.
On to `CNc1nc(N)[nH]c(=O)c1[N+](=O)[O-]`, for which the inhibition in test [1] worked out at 53%.
Turning to `CN1CC=Nc2c1nc(N)[nH]c2=O`, in test [1], the inhibition came out at 76%. At Dihydropteroate synthase [2], this molecule gave an IC50 of 86.7 µM.
As for `Nc1nc2ncc(C(=O)O)nc2c(=O)[nH]1`, the inhibition in test [1] was 37%.
Regarding `Nc1nc(N)c([N+](=O)[O-])c(=O)[nH]1`, the inhibition in test [4] turned out to be 80%. At Dihydropteroate synthase [2], the IC50 was 109 µM.
The molecule `Nc1nc2[nH]c(S)nc2c(=O)[nH]1` yielded an inhibition in test [4] of 0%.
As for `Nc1nc2c(c(=O)[nH]1)N=C(CCNc1ccc(C(=O)O)cc1)CN2`, in test [1], the inhibition came out at 100%. This molecule registered an IC50 at Dihydropteroate synthase [2] of 25.9 µM.
The molecule `Cn1c(=O)c2nc(C(=O)O)c(=O)[nH]c2n(C)c1=O` had an inhibition in test [1] of 33%.
Molecule `Nc1nc(N)c(N=O)c(=O)[nH]1` showed an inhibition in test [4] of 81%. Besides, the half-inhibitory concentration (IC50) against Dihydropteroate synthase [2] is 8 µM.
Molecule `Nc1ccc2nc(CCc3nc4ccc(N)cc4[nH]3)[nH]c2c1` displayed an inhibition in test [1] of 62%.
Still for that read-out and setting: the result for `Nc1nc(NCCCOc2ccc(C(=O)O)cc2)c(N=O)c(=O)[nH]1` reads 79%.
On Dihydropteroate synthase [3], `Nc1ccc(C(=O)O)cc1` [AMINOBENZOIC ACID] came in with an equilibrium dissociation constant (Kd) of 5.62 µM.
As to `Nc1ncc(Oc2ccccc2)c(=O)[nH]1`, the inhibition in test [1] worked out at 37%.
